Laboratory results published in ChEMBL document CHEMBL1127817, “Antitumor agents. 150. 2',3',4',5',5,6,7-substituted 2-phenyl-4-quinolones and related compounds: their synthesis, cytotoxicity, and inhibition of tubulin polymerization” (J Med Chem, 1994).
pIC50: −log10 of the molar value.

How the values were obtained:
HCT-116 = assay: In vitro inhibition of tumor cell growth of HCT116, colon cancer cell line; format: functional; conditions: Homo sapiens
KM-20L2 [1] = assay: Inhibition of in vitro tumor cell growth in KM20L2, colon cancer cell line; format: functional; conditions: Homo sapiens
NCI-H226 = assay: In vitro inhibition of tumor cell growth of NCI-H226, a non small-cell lung cancer cell line; format: functional; conditions: Homo sapiens
OVCAR-3 = assay: In vitro inhibition of tumor cell growth of OVCAR-3, ovarian cancer cell line; format: functional; conditions: Homo sapiens
RXF 393 = assay: In vitro inhibition of tumor cell growth of RXF-393, renal cancer cell line; format: functional; conditions: Homo sapiens
SK-MEL-5 = assay: In vitro inhibition of tumor cell growth of SK-Mel-5, melanoma cell line; format: functional; conditions: Homo sapiens
SF-295 = assay: In vitro inhibition of tumor cell growth of SF-295, CNS tumor cell line; format: functional; conditions: Homo sapiens
Tubulin beta chain = Tubulin beta chain (Bos taurus, UniProt Q6B856); assay: Inhibition of tubulin polymerization; format: functional
Chain of Tubulin beta chain (Q6B856 whole entry): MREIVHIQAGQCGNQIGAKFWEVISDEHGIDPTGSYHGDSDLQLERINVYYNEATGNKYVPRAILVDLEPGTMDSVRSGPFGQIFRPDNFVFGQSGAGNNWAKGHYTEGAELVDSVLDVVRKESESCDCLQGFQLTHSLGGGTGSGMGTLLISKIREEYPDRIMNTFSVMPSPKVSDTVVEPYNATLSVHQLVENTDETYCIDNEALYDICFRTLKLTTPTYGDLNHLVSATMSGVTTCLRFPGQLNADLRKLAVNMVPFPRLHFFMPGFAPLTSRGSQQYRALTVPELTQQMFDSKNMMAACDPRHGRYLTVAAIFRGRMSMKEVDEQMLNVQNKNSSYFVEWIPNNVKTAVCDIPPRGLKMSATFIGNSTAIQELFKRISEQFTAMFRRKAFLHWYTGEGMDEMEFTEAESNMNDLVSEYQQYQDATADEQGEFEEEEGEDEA

SF-268 [2] = assay: In vitro inhibition of tumor cell growth ofSF-268, CNS tumor cell line; format: functional; conditions: Homo sapiens
DMS-114 = assay: In vitro inhibition of tumor cell growth of DMS114, a small-cell lung cancer cell line; conditions: Homo sapiens
SF-268 [3] = assay: In vitro inhibition of tumor cell growth of SF-268, CNS tumor cell line; format: functional; conditions: Homo sapiens
Tubulin (Bos taurus) = Tubulin (Bos taurus) (UniProt Q6B856+Q862L2+Q862F3); assay: Inhibition of colchicine binding to tubulin isolated from bovine brain tissue; format: functional; design: concentration or dose not given beside the values; conditions: concentration not given here
Summary of the method: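 1.0 μM tubulin incubated with 5.0 μM [3H]colchicine and 5.0 μM test agent; bound colchicine measured by DEAE-cellulose filter technique.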

KM-20L2 [4] = assay: In vitro inhibition of tumor cell growth of KM20L2, colon cancer cell line; format: functional; conditions: Homo sapiens

Structure (SMILES)	GI50 (HCT-116)	GI50 (NCI-H226)	GI50 (OVCAR-3)	GI50 (SK-MEL-5)	pIC50 (Tubulin beta chain)	GI50 (DMS-114)	inhibition (Tubulin (Bos taurus))	GI50 (KM-20L2 [1])	GI50 (RXF 393)	GI50 (SF-295)	GI50 (SF-268 [2])	GI50 (SF-268 [3])	GI50 (KM-20L2 [4])
COc1cc(OC)cc(-c2cc(O)c3cc4c(cc3n2)OCO4)c1	316 nM	219 nM	195 nM	309 nM	6.21	302 nM	31%	–	219 nM	257 nM	–	708 nM	708 nM
COc1ccc2nc(-c3cccc(N(C)C)c3)cc(O)c2c1	195 nM	372 nM	170 nM	195 nM	6.08	–	18%	–	120 nM	204 nM	–	603 nM	–
O=c1cc(-c2ccccc2F)[nH]c2cc3c(cc12)OCO3	60.3 nM	447 nM	81.3 nM	20.9 nM	6.07	513 nM	37%	–	–	55 nM	–	2290 nM	–
COc1ccc2nc(-c3ccccc3)cc(O)c2c1	–	–	–	–	6.21	–	11%	–	–	–	–	–	–
COc1cccc(-c2cc(O)c3cc(OC)ccc3n2)c1	155 nM	347 nM	–	117 nM	6.13	–	13%	–	191 nM	151 nM	–	229 nM	–
COc1ccc(-c2cc(O)c3cc(Cl)ccc3n2)cc1	> 100000 nM	> 100000 nM	> 100000 nM	> 100000 nM	< 4.40	> 100000 nM	–	–	> 100000 nM	> 100000 nM	–	> 100000 nM	> 100000 nM

The next lines start with results.

GI50 (HCT-116)	GI50 (NCI-H226)	GI50 (OVCAR-3)	GI50 (SK-MEL-5)	pIC50 (Tubulin beta chain)	GI50 (DMS-114)	inhibition (Tubulin (Bos taurus))	Structure (SMILES)	GI50 (KM-20L2 [1])	GI50 (RXF 393)	GI50 (SF-295)	GI50 (SF-268 [2])	GI50 (SF-268 [3])	GI50 (KM-20L2 [4])
28200 nM	22900 nM	39800 nM	89100 nM	4.85	25100 nM	–	COc1ccccc1-c1cc(O)c2cc3c(cc2n1)OCO3	18600 nM	15100 nM	20900 nM	64600 nM	–	–
174 nM	200 nM	45.7 nM	37.1 nM	6.24	240 nM	–	COc1cccc(-c2cc(O)c3cc4c(cc3n2)OCO4)c1	–	45.7 nM	91.2 nM	132 nM	–	182 nM
676 nM	1580 nM	427 nM	1740 nM	–	–	12%	Cc1ccc(-c2cc(O)c3cc4c(cc3n2)OCO4)cc1	–	–	1910 nM	–	2190 nM	1410 nM
87.1 nM	263 nM	77.6 nM	36.3 nM	6.05	–	24%	Oc1cc(-c2ccccc2Cl)nc2cc3c(cc12)OCO3	–	–	–	–	692 nM	–
